Experimental data taken from ChEMBL document CHEMBL4014347, “Targeting Mycolic Acid Transport by Indole-2-carboxamides for the Treatment of Mycobacterium abscessus Infections” (J Med Chem, 2017).
Activity calls are given as the source filed them.

Tests used:
[1] = system: Mycobacteroides abscessus; assay: Antibacterial activity against CF patient derived Mycobacterium abscessus subsp. abscessus isolate 1298 smooth variant after 3 to 5 days by two fold serial dilution method; type: functional
Summary of the method: (§1)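 Broth microdilution in cation-adjusted Mueller−Hinton broth per CLSI; inoculum 5 × 10^6 CFU/mL of exponential-phase bacteria; two-fold serial dilutions, solvent-only wells as control; 30 °C for 3−5 days; MIC read visually and confirmed by absorbance at 560 nm; triplicate on three independent occasions.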

[2] = system: Mycobacteroides abscessus; assay: Antibacterial activity against Addison's disease patient derived Mycobacterium abscessus subsp. massiliense isolate CIP108297 rough variant after 3 to 5 days by two fold serial dilution method; type: functional; summary of the method: as §1
[3] = system: Mycobacteroides abscessus; assay: Antibacterial activity against CF patient derived Mycobacterium abscessus subsp. massiliense isolate 140 smooth variant after 3 to 5 days by two fold serial dilution method; type: functional; summary of the method: as §1
[4] = system: Mycobacteroides abscessus; assay: Antibacterial activity against CF patient derived Mycobacterium abscessus subsp. massiliense isolate 100 smooth variant after 3 to 5 days by two fold serial dilution method; type: functional; summary of the method: as §1
[5] = system: Mycobacteroides abscessus; assay: Antibacterial activity against CF patient derived Mycobacterium abscessus subsp. massiliense isolate 120 smooth variant after 3 to 5 days by two fold serial dilution method; type: functional; summary of the method: as §1
[6] = system: Mycobacteroides abscessus; assay: Inhibition of MmpL3 in Mycobacterium abscessus CIP104536 smooth variant assessed as reduction in trehalose dimycolate synthesis up to 6.2 ug/ml preincubated for 1 hr followed by [14C]acetic acid addition measured after 2 hrs by TLC based autoradiography analysis
Summary of the method: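 Exponential cultures in 7H9 with OADC exposed to increasing drug concentrations for 1 h at 37 °C with agitation, then labelled with 1 μCi/mL [14C]acetate (56 mCi/mmol) for 2 h; apolar lipids (TMM, TDM) run on TLC in chloroform/methanol/water 40:8:1; MAME and arabinogalactan-bound mycolates in petroleum ether/acetone 95:5; autoradiography.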

O=C(NC1CCCCCC1)c1cc2c(Cl)cc(Cl)cc2[nH]1
active: inhibition [6]
0.125 µg/mL: MIC [1] | MIC [2] | MIC [3] | MIC [4] | MIC [5]
